Assay results from ChEMBL document CHEMBL5357024, “MDM2 Antagonist Idasanutlin Reduces HDAC1/2 Abundance and Corepressor Partners but Not HDAC3” (ACS Med Chem Lett, 2024).
Calls of active or inactive are those of the source. The calls are words filed in the database; no cut-off is given here.

Key:
Type in all cases: cell-based
[1] = target: Lysine-specific histone demethylase 1A (Homo sapiens) (UniProt O60341); assay: Induction of LSD1 degradation in human HCT-116 cells assessed as reduction in LSD1 abundance by measuring remaining activity at 5 uM measured after 24 hrs by Western blot analysis (reference value: 100%)
In short: (§1)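 HCT116 cells seeded in six-well plates for 24 h, then exposed 24 h to compound (0.01–10 μM) or DMSO in fresh medium. Lysis in Tris-HCl/NaCl/NP-40/Triton X-100 with protease inhibitor. Bradford-normalised 30 μg protein per lane. Quantitative Western blot used specific HDAC1, HDAC2, HDAC3, LSD1 or Sin3a antibodies with IRDye secondaries. Abundance compared with DMSO, n = 2 replicates.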

[2] = target: T1, Paired amphipathic helix protein Sin3a (Homo sapiens) (UniProt Q96ST3); assay: Induction of SIN3A degradation in human HCT-116 cells assessed as reduction in SIN3A abundance by measuring remaining activity at 2.5 uM measured after 24 hrs by Western blot analysis (reference value: 100%); in short: as §1
T1 sequence (whole entry): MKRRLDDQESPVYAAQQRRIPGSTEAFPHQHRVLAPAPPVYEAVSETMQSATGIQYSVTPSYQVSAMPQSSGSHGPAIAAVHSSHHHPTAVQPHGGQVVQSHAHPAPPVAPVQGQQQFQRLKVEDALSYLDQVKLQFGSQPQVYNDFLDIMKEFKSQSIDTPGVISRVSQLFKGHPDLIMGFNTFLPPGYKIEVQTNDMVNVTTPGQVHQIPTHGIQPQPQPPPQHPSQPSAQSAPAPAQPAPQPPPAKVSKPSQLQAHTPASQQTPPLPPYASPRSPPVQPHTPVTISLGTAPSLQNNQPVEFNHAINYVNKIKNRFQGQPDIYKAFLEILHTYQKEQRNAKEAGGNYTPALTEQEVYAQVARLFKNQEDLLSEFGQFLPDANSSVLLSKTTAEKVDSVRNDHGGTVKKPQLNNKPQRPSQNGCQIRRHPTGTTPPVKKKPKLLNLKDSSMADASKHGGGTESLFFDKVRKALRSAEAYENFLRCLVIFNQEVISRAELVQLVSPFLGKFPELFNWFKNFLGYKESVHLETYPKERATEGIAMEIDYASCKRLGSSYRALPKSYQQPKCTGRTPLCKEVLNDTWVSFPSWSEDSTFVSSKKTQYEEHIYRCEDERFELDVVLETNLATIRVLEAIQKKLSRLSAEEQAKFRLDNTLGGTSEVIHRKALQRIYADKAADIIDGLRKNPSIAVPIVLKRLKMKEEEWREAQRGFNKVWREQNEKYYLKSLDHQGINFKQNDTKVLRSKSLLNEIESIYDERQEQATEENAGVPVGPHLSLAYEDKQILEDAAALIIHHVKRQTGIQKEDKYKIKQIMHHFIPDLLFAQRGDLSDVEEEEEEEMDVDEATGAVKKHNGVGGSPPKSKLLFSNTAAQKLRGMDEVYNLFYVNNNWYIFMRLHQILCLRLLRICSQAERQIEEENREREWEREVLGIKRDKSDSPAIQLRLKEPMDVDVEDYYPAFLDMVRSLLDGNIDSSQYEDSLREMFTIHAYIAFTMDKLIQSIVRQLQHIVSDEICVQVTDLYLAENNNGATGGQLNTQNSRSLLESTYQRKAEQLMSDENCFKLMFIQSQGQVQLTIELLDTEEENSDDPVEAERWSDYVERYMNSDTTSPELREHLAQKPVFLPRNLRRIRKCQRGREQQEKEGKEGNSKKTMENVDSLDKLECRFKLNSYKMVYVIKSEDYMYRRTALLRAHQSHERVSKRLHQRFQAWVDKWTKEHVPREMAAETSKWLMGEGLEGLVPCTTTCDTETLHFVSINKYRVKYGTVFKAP

[3] = target: T1, Paired amphipathic helix protein Sin3a (Homo sapiens); assay: Induction of SIN3A degradation in human HCT-116 cells assessed as reduction in SIN3A abundance by measuring remaining activity at 1 uM measured after 24 hrs by Western blot analysis (reference value: 100%); in short: as §1
[4] = target: T2, E3 ubiquitin-protein ligase Mdm2/Histone deacetylase 3 (Homo sapiens) (UniProt Q00987+O15379); assay: PROTAC activity at MDM2/HDAC3 in human HCT-116 cells assessed as reduction in HDAC3 abundance by measuring remaining activity at 0.5 uM measured after 24 hrs by Western blot analysis
T2 sequence (O15379 whole entry, looked up): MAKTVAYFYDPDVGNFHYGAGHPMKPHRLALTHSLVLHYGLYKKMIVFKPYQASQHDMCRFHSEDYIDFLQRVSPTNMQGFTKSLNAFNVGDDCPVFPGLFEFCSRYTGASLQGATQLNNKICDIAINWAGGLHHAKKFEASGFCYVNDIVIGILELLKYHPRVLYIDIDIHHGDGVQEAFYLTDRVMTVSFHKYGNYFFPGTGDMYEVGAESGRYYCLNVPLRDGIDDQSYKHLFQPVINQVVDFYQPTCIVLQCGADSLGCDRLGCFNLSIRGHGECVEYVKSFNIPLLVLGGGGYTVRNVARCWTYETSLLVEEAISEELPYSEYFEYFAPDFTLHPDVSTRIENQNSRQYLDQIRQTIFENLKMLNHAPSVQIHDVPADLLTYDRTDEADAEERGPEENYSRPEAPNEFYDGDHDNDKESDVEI
T2 sequence (Q00987 whole entry, looked up): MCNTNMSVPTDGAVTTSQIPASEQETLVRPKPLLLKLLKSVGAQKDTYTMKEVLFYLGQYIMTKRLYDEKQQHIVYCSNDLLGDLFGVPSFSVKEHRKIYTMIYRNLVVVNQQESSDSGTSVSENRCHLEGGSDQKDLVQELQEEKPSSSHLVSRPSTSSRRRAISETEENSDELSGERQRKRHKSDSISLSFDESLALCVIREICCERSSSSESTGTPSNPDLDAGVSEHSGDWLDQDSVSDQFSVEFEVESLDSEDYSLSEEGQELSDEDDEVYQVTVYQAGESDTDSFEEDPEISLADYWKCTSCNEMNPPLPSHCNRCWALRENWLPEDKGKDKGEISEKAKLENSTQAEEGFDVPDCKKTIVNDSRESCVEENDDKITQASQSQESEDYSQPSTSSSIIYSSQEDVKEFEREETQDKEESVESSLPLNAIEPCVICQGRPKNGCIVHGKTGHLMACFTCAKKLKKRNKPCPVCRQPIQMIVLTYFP
In short: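 HCT116 cells in DMEM with 10% FBS and glutamine/penicillin/streptomycin at 37 °C, 5% CO2. Seeded 4 × 10^5 cells/well, after 24 h treated 24 h with DMSO or compound in fresh medium. Lysed in Tris-HCl/NaCl/NP-40/Triton X-100 buffer with protease inhibitor, Bradford-quantified, 30 μg protein per lane. Quantitative Western blot with specific HDAC1/2/3 antibodies, IRDye secondaries, infrared imaging, versus DMSO. n = 2 replicates.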

[5] = target: E3 ubiquitin-protein ligase Mdm2/Histone deacetylase 1 (Homo sapiens) (UniProt Q00987+Q13547); assay: PROTAC activity at MDM2/HDAC1 in human HCT-116 cells assessed as decrease in HDAC1 abundance by measuring remaining activity at 5 uM measured after 24 hrs by Western blot analysis (reference value: 100%); in short: as §1
E3 ubiquitin-protein ligase Mdm2/Histone deacetylase 1 (Homo sapiens), sequence (Q00987 whole entry, looked up): as above
E3 ubiquitin-protein ligase Mdm2/Histone deacetylase 1 (Homo sapiens), sequence (Q13547 whole entry, looked up): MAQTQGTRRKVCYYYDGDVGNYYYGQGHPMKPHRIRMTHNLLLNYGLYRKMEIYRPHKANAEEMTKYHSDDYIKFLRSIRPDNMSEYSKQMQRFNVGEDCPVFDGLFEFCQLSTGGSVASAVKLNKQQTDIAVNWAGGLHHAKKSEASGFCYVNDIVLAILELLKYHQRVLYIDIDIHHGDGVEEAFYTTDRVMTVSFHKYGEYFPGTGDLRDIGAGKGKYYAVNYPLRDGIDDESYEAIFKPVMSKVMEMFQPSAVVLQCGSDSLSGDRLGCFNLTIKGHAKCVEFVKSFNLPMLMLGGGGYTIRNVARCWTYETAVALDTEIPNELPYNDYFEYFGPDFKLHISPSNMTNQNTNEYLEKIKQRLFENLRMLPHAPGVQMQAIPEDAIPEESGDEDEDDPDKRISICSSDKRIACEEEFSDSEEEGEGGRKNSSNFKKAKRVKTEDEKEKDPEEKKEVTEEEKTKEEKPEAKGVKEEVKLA

[6] = target: T1, Paired amphipathic helix protein Sin3a (Homo sapiens); assay: Induction of SIN3A degradation in human HCT-116 cells assessed as reduction in SIN3A abundance by measuring remaining activity at 0.1 uM measured after 24 hrs by Western blot analysis (reference value: 100%); in short: as §1
[7] = target: T3, E3 ubiquitin-protein ligase Mdm2/Histone deacetylase 2 (Homo sapiens) (UniProt Q00987+Q92769); assay: PROTAC activity at MDM2/HDAC2 in human HCT-116 cells assessed as decrease in HDAC2 abundance by measuring remaining activity at 0.5 uM measured after 24 hrs by Western blot analysis (reference value: 100%); in short: as §1
T3 sequence (Q00987 whole entry, looked up): as the sequence (Q00987 whole entry, looked up) above
T3 sequence (Q92769 whole entry, looked up): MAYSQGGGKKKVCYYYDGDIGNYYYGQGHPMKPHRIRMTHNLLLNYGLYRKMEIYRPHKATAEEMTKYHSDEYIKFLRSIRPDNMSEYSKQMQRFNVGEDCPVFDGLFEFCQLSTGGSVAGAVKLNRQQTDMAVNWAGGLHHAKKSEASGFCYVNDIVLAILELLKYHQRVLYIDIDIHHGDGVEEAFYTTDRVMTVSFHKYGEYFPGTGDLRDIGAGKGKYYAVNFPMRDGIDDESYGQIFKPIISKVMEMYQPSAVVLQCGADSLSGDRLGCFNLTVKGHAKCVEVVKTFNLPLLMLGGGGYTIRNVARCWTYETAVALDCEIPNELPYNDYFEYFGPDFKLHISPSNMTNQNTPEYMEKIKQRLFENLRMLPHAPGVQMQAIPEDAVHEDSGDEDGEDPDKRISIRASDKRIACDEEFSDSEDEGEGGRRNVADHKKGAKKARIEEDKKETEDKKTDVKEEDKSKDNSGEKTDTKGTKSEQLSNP

[8] = target: Lysine-specific histone demethylase 1A (Homo sapiens) (UniProt O60341); assay: Induction of LSD1 degradation in human HCT-116 cells assessed as reduction in LSD1 abundance by measuring remaining activity at 0.025 uM measured after 24 hrs by Western blot analysis (reference value: 100%); in short: as §1
[9] = target: T2, E3 ubiquitin-protein ligase Mdm2/Histone deacetylase 3 (Homo sapiens); assay: PROTAC activity at MDM2/HDAC3 in human HCT-116 cells assessed as induction of HDAC3 degradation at 0.01 to 10 uM by Western blot analysis; details: dose 0.01-10 µM
[10] = target: T3, E3 ubiquitin-protein ligase Mdm2/Histone deacetylase 2 (Homo sapiens); assay: PROTAC activity at MDM2/HDAC2 in human HCT-116 cells assessed as decrease in HDAC2 abundance by measuring remaining activity at 0.05 uM measured after 24 hrs by Western blot analysis (reference value: 100%); in short: as §1
[11] = target: T1, Paired amphipathic helix protein Sin3a (Homo sapiens); assay: Induction of SIN3A degradation in human HCT-116 cells assessed as reduction in SIN3A abundance by measuring remaining activity at 0.025 uM measured after 24 hrs by Western blot analysis (reference value: 100%); in short: as §1
[12] = target: T3, E3 ubiquitin-protein ligase Mdm2/Histone deacetylase 2 (Homo sapiens); assay: PROTAC activity at MDM2/HDAC2 in human HCT-116 cells assessed as decrease in HDAC2 abundance by measuring remaining activity at 0.025 uM measured after 24 hrs by Western blot analysis (reference value: 100%); in short: as §1

Q: With COc1cc(C(=O)NCCOCCOCCOCCOCCC(=O)Nc2ccc(C(=O)Nc3ccccc3N)cc2)ccc1NC(=O)[C@@H]1N[C@@H](CC(C)(C)C)[C@](C#N)(c2ccc(Cl)cc2F)[C@H]1c1cccc(Cl)c1F as the compound, how does the Activity [1] read?
A: 70%

Q: And the Activity [2]?
A: 57%

Q: And the Activity [3]?
A: 70%

Q: And the Activity [4]?
A: 106%

Q: And the Activity [5]?
A: 41%

Q: And the Activity [6]?
A: 99%

Q: What about the Activity [7] of the same compound?
A: 89%

Q: What about the Activity [8] of the same compound?
A: 102%

Q: What about the Activity [9] of the same compound?
A: inactive

Q: What about the Activity [10] of the same compound?
A: 90%

Q: What about the Activity [11] of the same compound?
A: 100%

Q: And the Activity [12]?
A: 96%
